# Source: ChEMBL document CHEMBL1147967, “Prodrug-based design, synthesis, and biological evaluation of N-benzenesulfonylpiperidine derivatives as novel, orally active factor Xa inhibitors” (Bioorg Med Chem, 2007)
# pIC50: −log10 of the molar value.
# Legend:
# Homo sapiens [1] = organism: Homo sapiens; assay: Selectivity for human factor 10a over human trypsin
# Homo sapiens [2] = organism: Homo sapiens; assay: Selectivity for human factor 10a over human thrombin
# Mus musculus = assay: Anticoagulant activity in ICR mouse plasma assessed as PT-prolongation at 100 mg/kg, po after 0.5 hrs relative to control; format: functional
# Method in brief: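 Male ICR mice (20–35 g), fasted overnight, were given compound orally by gastric tube at 100 mg/kg as a suspension in 0.5% methylcellulose. At 0.5 h, blood was drawn from the abdominal vena cava into 3.8% citrate, and platelet-poor plasma was prepared by centrifugation. PT was measured and expressed as percent change versus vehicle or normal plasma, mean ± SEM, n = 3.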
# Coagulation factor X = Coagulation factor X (Homo sapiens, UniProt P00742); assay: Inhibition of human factor 10a
# Trypsin = Trypsin (Homo sapiens, UniProt P07477+P07478+P35030); assay: Inhibition of human trypsin; format: protein assay
# Prothrombin = Prothrombin (Homo sapiens, UniProt P00734); assay: Inhibition of human thrombin
# Plasma [3] = assay: Anticoagulant activity in human plasma assessed as concentration required to double prothrombin time; format: functional
# Plasma [4] = assay: Anticoagulant activity in mouse plasma assessed as concentration required to double prothrombin time; format: functional
# Method in brief: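 Pooled citrated mouse plasma was incubated with diluted compound for 1 min at 37 °C. Brain thromboplastin PT reagent was then added to start clotting, and clot time was read on a coagulometer. The concentration doubling clotting time (CT₂) was estimated from each individual dose–response curve.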
# Coagulation factor X, sequence (P00742 41-179 limits assumed): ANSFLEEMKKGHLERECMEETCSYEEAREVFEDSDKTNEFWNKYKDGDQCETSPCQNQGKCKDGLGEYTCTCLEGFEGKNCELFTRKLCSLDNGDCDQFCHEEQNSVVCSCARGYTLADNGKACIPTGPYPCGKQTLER
# Coagulation factor X, sequence (P00742 235-488 limits assumed): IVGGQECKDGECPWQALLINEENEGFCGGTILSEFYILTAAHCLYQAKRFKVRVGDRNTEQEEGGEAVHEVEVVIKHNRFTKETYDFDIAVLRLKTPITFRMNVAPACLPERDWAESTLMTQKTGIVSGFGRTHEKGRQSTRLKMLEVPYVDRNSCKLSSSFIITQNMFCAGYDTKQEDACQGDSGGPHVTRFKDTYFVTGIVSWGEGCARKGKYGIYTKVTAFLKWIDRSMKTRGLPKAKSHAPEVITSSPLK
Selectivity ratio (Homo sapiens [1]),Selectivity ratio (Homo sapiens [2]),pIC50 (Coagulation factor X),IC50 (Trypsin) [µM],pIC50 (Prothrombin),Compound,Activity (Mus musculus) [%],Activity (Plasma [3]) [µM],Activity (Plasma [4]) [µM]
> 100,> 7000,,,,CCOC(=O)CC(=O)N(Cc1ccc2ccc(/C(N)=N\O)cc2c1)C1CCN(S(=O)(=O)c2cc(OC)ccc2OC)CC1,109,,
> 100,> 7000,7.92,2.5,< 4.00,COc1ccc(OC)c(S(=O)(=O)N2CCC(N(Cc3ccc4ccc(C(=N)N)cc4c3)C(C)=O)CC2)c1,,,
> 100,> 7000,7.89,6,< 4.00,COc1ccc(OC)c(S(=O)(=O)N2CCC(N(C/C=C/c3cccc(C(=N)N)c3)C(=O)CC(=O)O)CC2)c1,104,0.55,1.4
> 100,> 7000,< 4.00,,,CS(=O)(=O)N1CCC(N(Cc2ccc3ccc(C(=N)N)cc3c2)S(C)(=O)=O)CC1,,,
> 100,> 7000,7.89,2.7,< 4.00,COc1ccc(OC)c(S(=O)(=O)N2CCC(N(Cc3ccc4ccc(C(=N)N)cc4c3)S(=O)(=O)CC(=O)O)CC2)c1,,0.55,1.7
,,7.00,,,CS(=O)(=O)N(Cc1ccc2ccc(C(=N)N)cc2c1)C1CCN(S(=O)(=O)c2cc(Cl)sc2Cl)CC1,,,
,,,,,CCOC(=O)CS(=O)(=O)N(Cc1ccc2ccc(/C(N)=N\O)cc2c1)C1CCN(S(=O)(=O)c2cc(OC)ccc2OC)CC1,101,,
> 100,> 7000,6.25,,,CS(=O)(=O)N(Cc1ccc2ccc(C(=N)N)cc2c1)C1CCN(S(=O)(=O)c2cccc(Cl)c2Cl)CC1,,,
,,,3.2,,CC(=N)N1CC[C@H](Oc2ccc([C@H](Cc3ccc4ccc(C(=N)N)cc4c3)C(=O)O)cc2)C1 [DX-9065A],151,0.55,4.9
> 100,> 7000,6.72,,,CS(=O)(=O)N(Cc1ccc2ccc(C(=N)N)cc2c1)C1CCN(S(=O)(=O)c2ccc(Cl)c(Cl)c2)CC1,,,
> 100,> 7000,< 4.00,,,Cc1ccc(S(=O)(=O)N2CCC(N(Cc3ccc4ccc(C(=N)N)cc4c3)S(C)(=O)=O)CC2)cc1,,,
,,6.60,,,Cc1cccc(S(=O)(=O)N2CCC(N(Cc3ccc4ccc(C(=N)N)cc4c3)S(C)(=O)=O)CC2)c1,,,
> 100,> 7000,5.64,,,CS(=O)(=O)N(Cc1ccc2ccc(C(=N)N)cc2c1)C1CCN(Cc2cccc(C#N)c2)CC1,,,
,,6.77,,,CS(=O)(=O)N(Cc1ccc2ccc(C(=N)N)cc2c1)C1CCN(S(=O)(=O)c2cccc(C#N)c2)CC1,,,
> 100,> 7000,,,,CCOC(=O)CC(=O)N(C/C=C/c1cccc(/C(N)=N\O)c1)C1CCN(S(=O)(=O)c2cc(OC)ccc2OC)CC1,187,,
> 100,> 7000,< 4.00,,,CS(=O)(=O)N(Cc1ccc2ccc(C(=N)N)cc2c1)C1CCNCC1,,,
> 100,> 7000,6.10,,,CS(=O)(=O)N(Cc1ccc2ccc(C(=N)N)cc2c1)C1CCN(S(=O)(=O)c2cccc(F)c2)CC1,,,
,,6.07,,,CS(=O)(=O)N(Cc1ccc2ccc(C(=N)N)cc2c1)C1CCN(S(=O)(=O)c2ccccc2)CC1,,,

Selectivity ratio (Homo sapiens [1]),Selectivity ratio (Homo sapiens [2]),pIC50 (Coagulation factor X),IC50 (Trypsin) [µM],pIC50 (Prothrombin),Compound,Activity (Mus musculus) [%],Activity (Plasma [3]) [µM],Activity (Plasma [4]) [µM]
> 100,> 7000,< 4.00,,,CS(=O)(=O)N(Cc1ccc2ccc(C(=N)N)cc2c1)C1CCN(C(=O)c2cccc(C#N)c2)CC1,,,
,,5.80,,,CS(=O)(=O)N(Cc1ccc2ccc(C(=N)N)cc2c1)C1CCN(S(=O)(=O)c2ccc(Cl)cc2)CC1,,,
,,6.23,,,COc1ccc(OC)c(S(=O)(=O)N2CCC(N(C)Cc3ccc4ccc(C(=N)N)cc4c3)CC2)c1,,,
> 100,> 7000,8.09,3.7,< 4.00,COc1ccc(OC)c(S(=O)(=O)N2CCC(N(Cc3ccc4ccc(C(=N)N)cc4c3)C(=O)CC(=O)O)CC2)c1,,0.56,1.6
> 100,> 7000,< 4.00,,,CS(=O)(=O)N(Cc1ccc2ccc(C(=N)N)cc2c1)C1CCN(S(=O)(=O)c2c(Cl)cccc2Cl)CC1,,,
> 100,> 7000,6.02,,,Cc1ccccc1S(=O)(=O)N1CCC(N(Cc2ccc3ccc(C(=N)N)cc3c2)S(C)(=O)=O)CC1,,,
,,6.70,,,CS(=O)(=O)N(Cc1ccc2ccc(C(=N)N)cc2c1)C1CCN(S(=O)(=O)c2cccc(-c3ccccc3)c2)CC1,,,
,,7.19,,,CS(=O)(=O)N(Cc1ccc2ccc(C(=N)N)cc2c1)C1CCN(S(=O)(=O)c2cc(Cl)ccc2Cl)CC1,,,
> 100,> 7000,6.46,,,CS(=O)(=O)N(Cc1ccc2ccc(C(=N)N)cc2c1)C1CCN(S(=O)(=O)c2ccccc2Cl)CC1,,,
> 100,> 7000,,,,CCOC(=O)CS(=O)(=O)N(C/C=C/c1cccc(/C(N)=N\O)c1)C1CCN(S(=O)(=O)c2cc(OC)ccc2OC)CC1,116,,
> 100,> 7000,7.96,1.1,< 4.00,COc1ccc(OC)c(S(=O)(=O)N2CCC(N(Cc3ccc4ccc(C(=N)N)cc4c3)S(C)(=O)=O)CC2)c1,,,
> 100,> 7000,8.00,5.3,< 4.00,COc1ccc(OC)c(S(=O)(=O)N2CCC(N(C/C=C/c3cccc(C(=N)N)c3)S(=O)(=O)CC(=O)O)CC2)c1,,0.47,1.2
,,7.05,,,CS(=O)(=O)N(Cc1ccc2ccc(C(=N)N)cc2c1)C1CCN(c2ccncc2)CC1,,,
> 100,> 7000,5.77,,,CS(=O)(=O)N(Cc1ccc2ccc(C(=N)N)cc2c1)C1CCN(Cc2cccc(Cl)c2)CC1,,,
> 100,> 7000,7.41,,,COc1ccc(Cl)cc1S(=O)(=O)N1CCC(N(Cc2ccc3ccc(C(=N)N)cc3c2)S(C)(=O)=O)CC1,,,
> 100,> 7000,7.24,,,COc1ccc(C)cc1S(=O)(=O)N1CCC(N(Cc2ccc3ccc(C(=N)N)cc3c2)S(C)(=O)=O)CC1,,,
> 100,> 7000,< 4.00,,,CS(=O)(=O)N(Cc1ccc2ccc(C(=N)N)cc2c1)C1CCN(C(=O)c2cccc(Cl)c2)CC1,,,
,,7.31,,,CS(=O)(=O)N(Cc1ccc2ccc(C(=N)N)cc2c1)C1CCN(S(=O)(=O)c2cccc(Cl)c2)CC1,,,
